Data reported in ChEMBL document CHEMBL4414568, “Development of Novel Irreversible Pyruvate Kinase M2 Inhibitors” (J Med Chem, 2019).
Calls of active or inactive are those of the source. The rule behind the calls is not given here.

Key:
PC-9 [1] = test: Induction of ROS production in human PC9 cells at 0.25 and 0.5 uM incubated for 6 hrs by H2DCFDA dye-based fluorescence assay; format: functional, cell-based
Summary of the method: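 PC-9 cells at 2 × 10^4 per well, after 24 h treated with compound or DMSO for 6 h. Cells washed, given 1X ROS label in assay buffer for 45 min at 37 °C in the dark, fluorescence read at Ex/Em 495/529 nm as an end point. n = 3.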

[2] = molecular target: T1, Citrate synthase, mitochondrial (Homo sapiens) (UniProt O75390); test: Binding affinity to CS in human PC9 cells incubated for 1 hr by ABPP-SILAC assay; format: cell-based
T1 sequence (whole entry): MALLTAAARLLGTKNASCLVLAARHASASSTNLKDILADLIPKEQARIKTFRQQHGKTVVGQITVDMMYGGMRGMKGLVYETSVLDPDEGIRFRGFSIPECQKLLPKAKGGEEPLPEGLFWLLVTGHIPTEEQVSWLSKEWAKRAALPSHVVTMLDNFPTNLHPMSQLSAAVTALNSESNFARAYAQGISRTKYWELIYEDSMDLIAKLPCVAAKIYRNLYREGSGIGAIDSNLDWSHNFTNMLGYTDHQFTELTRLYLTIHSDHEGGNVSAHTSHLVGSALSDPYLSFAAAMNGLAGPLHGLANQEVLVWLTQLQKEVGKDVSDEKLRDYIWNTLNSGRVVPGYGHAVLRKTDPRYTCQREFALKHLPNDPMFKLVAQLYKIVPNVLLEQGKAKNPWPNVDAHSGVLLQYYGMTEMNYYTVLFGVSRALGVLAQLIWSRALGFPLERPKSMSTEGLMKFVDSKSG
Summary of the method: (§1)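 PC-9 cells passaged at least six times in SILAC DMEM with 10% dialyzed FBS plus 100 µg/mL light or 13C/15N-labeled Arg/Lys. Heavy cells got ABPP probe (1 µM) and light cells DMSO, 1 h at 37 °C. Cells mixed 1:1, sonicated, spun at 100,000g, protein normalized to 1 mg/mL. Click biotin-azide, streptavidin bead pulldown 16 h at 4 °C, SDS-PAGE, on-bead trypsin digestion, LC-MS/MS.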

Pyruvate kinase PKM [3] = molecular target: T2, Pyruvate kinase PKM (Homo sapiens, UniProt P14618); test: Binding affinity to recombinant human N-terminal His6-tagged PKM2 expressed in Escherichia coli BL21 (DE3) assessed as Cys317-adduct formation by NanoLC-MS/MS analysis
Summary of the method: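 In-house His-tag PKM2 from E. coli BL21(DE3), purified by Ni-NTA then Superdex 200, treated with compound. Reduced with 30 mM DTT at 37 °C for 1 h, alkylated with 30 mM iodoacetamide for 1 h in the dark, trypsin 1:30 w/w overnight at 37 °C. Digests from 6 experiments pooled, 48 nanoLC-MS/MS runs in data-dependent mode, Orbitrap MS1.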

Pyruvate kinase PKM [4] = molecular target: T2, Pyruvate kinase PKM; test: Inhibition of PKM2 in human PC9 cells at 0.25 uM using PEP as substrate incubated for 6 hrs by OxiRed probe-based colorimetric analysis; format: cell-based
Summary of the method: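 PC-9 cells seeded at 5 × 10^5 cells/mL, after 24 h given 0.25 µM compound or DMSO for 6 h. Lysate pyruvate kinase activity read with a colorimetric kit measuring H2O2 made from PEP and […] through PK and then pyruvate oxidase. n = 3.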

PC-9 [5] = test: Antitumor activity against human PC9 cells xenografted in athymic nude mouse assessed as reduction in tumor weight at 10 mg/kg, ip administered once daily for 25 days measured post-last dose; format: functional, organism-based
Summary of the method: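 Female nude mice, 6 weeks old, given s.c. 1 × 10^6 PC-9 cells in Matrigel (1:1). From day 7, once-daily i.p. vehicle or 10 mg/kg compound in sterile water with 0.5% methylcellulose and 0.1% Tween-80, n = 8 per group, for 25 days. Tumor volume and body weight followed, tumors weighed at end.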

[6] = molecular target: T3, ATP-citrate synthase (Homo sapiens) (UniProt P53396); test: Binding affinity to ACYL in human PC9 cells incubated for 1 hr by ABPP-SILAC assay; format: cell-based; summary of the method: as §1
T3 sequence (whole entry): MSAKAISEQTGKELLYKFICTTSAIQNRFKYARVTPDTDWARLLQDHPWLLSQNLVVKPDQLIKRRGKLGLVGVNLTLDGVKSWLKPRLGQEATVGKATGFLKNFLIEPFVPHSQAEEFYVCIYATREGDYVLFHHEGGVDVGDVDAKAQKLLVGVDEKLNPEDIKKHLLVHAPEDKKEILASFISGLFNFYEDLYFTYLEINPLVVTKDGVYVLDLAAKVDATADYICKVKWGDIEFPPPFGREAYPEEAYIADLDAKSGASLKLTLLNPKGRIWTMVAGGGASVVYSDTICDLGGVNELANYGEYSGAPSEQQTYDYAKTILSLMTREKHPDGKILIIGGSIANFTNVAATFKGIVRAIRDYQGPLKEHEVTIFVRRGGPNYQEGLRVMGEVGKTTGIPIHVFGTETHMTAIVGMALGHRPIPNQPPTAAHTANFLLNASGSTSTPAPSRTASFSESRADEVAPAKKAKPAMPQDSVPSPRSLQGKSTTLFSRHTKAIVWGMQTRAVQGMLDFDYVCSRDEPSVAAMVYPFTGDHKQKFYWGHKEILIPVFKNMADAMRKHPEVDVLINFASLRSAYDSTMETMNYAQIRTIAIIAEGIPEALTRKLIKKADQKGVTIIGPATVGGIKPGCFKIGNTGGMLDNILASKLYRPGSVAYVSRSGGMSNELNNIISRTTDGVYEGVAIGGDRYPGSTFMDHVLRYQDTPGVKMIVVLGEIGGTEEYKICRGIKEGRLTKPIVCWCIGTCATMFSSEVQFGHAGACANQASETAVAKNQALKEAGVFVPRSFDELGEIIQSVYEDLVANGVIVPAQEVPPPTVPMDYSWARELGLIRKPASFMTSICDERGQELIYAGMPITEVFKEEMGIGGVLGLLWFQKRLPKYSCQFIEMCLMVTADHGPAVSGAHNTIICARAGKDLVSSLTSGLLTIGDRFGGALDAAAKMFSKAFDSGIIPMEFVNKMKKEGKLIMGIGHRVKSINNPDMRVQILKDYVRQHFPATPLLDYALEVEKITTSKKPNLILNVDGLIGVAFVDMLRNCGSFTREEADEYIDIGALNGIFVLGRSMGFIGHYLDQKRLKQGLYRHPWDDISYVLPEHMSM

NCI-H157 = test: Antiproliferative activity against human NCI-H157 cells expressing wild type EGFR assessed as reduction in cell viability incubated for 24 hrs by MTT assay; format: functional, cell-based; conditions: NCI-H157, 24 h
Summary of the method: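 Cells seeded at 3,500 per well in 10% FBS and left overnight, then exposed to test agent or vehicle in 5% FBS for 24 h. MTT added for 1 h, then medium swapped for DMSO and absorbance read at 560 nm. Viability given as percent of vehicle-treated control. Run in triplicate.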

Pyruvate kinase PKM [7] = molecular target: T2, Pyruvate kinase PKM; test: Inhibition of PKM2 in human PC9 cells assessed as reduction in beta-catenin expression incubated for 24 hrs by Western blot analysis; format: cell-based
Summary of the method: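 PC-9 cells seeded at 5 × 10^5 cells/mL; after 24 h given 0–1 µM compound or DMSO for 24 h. Lysates run on 10% SDS-PAGE, transferred to nitrocellulose, probed for PKM2, EGFR, p-STAT3, STAT3, p-β-catenin, β-catenin and β-actin with HRP secondaries, ECL detection.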

T2 sequence (P14618 2-531 limits assumed): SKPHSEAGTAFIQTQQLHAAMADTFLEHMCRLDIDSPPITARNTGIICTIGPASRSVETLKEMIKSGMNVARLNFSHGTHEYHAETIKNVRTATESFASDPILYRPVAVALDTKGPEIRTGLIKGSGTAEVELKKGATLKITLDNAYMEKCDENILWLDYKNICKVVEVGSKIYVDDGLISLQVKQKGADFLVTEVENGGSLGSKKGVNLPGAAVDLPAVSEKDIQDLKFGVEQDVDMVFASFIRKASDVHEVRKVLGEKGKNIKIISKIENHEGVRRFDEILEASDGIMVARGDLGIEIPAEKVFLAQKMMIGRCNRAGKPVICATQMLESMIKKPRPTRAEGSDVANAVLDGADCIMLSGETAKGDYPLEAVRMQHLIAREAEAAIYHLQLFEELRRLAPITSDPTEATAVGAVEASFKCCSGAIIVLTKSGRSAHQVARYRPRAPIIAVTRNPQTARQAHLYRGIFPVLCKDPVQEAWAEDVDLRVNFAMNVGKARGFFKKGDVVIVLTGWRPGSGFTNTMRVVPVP

- Activity [2]: Active
- Activity (Pyruvate kinase PKM [3]): Active
- inhibition (Pyruvate kinase PKM [4]): Active
- Activity [6]: Active
- IC50 (NCI-H157): > 2000 nM
- inhibition (Pyruvate kinase PKM [7]): Dose-dependent effect
Structure (SMILES): C#CC(=O)Nc1ccc(-n2nc(CCC(=O)NC)cc2-c2ccc(-c3ccc(C(F)(F)F)cc3)cc2)cc1
- Activity (PC-9 [1]): inactive
- Activity (PC-9 [5]): Active
